Assay results reported in ChEMBL document CHEMBL1649269, “In vitro activities of three new dihydrofolate reductase inhibitors against clinical isolates of gram-positive bacteria” (2009).
Converted amounts (≈) assume the structure as drawn.

How the values were obtained:
Staphylococcus aureus [1] = assay: Antimicrobial activity against methicillin-sensitive Staphylococcus aureus by agar dilution method; assay type: functional
In short: (§1)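 MICs against clinical MRSA or MSSA isolates by CLSI agar dilution, with S. aureus ATCC 29213 as control strain. Percentage of susceptible isolates was calculated from the MICs using CLSI breakpoints.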

Staphylococcus aureus [2] = assay: Antimicrobial activity against methicillin-sensitive Staphylococcus aureus assessed as susceptible isolates by agar dilution method; assay type: functional; in short: as §1
Staphylococcus aureus [3] = assay: Antimicrobial activity against methicillin-resistant Staphylococcus aureus by agar dilution method; assay type: functional; in short: as §1
Staphylococcus aureus [4] = assay: Antimicrobial activity against Heterovancomycin-resistant Staphylococcus aureus by agar dilution method; assay type: functional
In short: (§2)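 Clinical S. aureus isolates classed as hVISA or VISA by population analysis profiling. MICs by CLSI agar dilution, with S. aureus ATCC 29213 as control strain.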

Staphylococcus aureus [5] = assay: Antimicrobial activity against vancomycin-resistant Staphylococcus aureus by agar dilution method; assay type: functional; in short: as §2
Staphylococcus [6] = assay: Antimicrobial activity against Coagulase-negative Staphylococcus by agar dilution method; assay type: functional
In short: (§3)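 CLSI agar dilution MIC testing of clinical isolates of staphylococci and Listeria. S. aureus ATCC 29213 and S. pneumoniae ATCC 49619 served as control strains. The percentage of susceptible isolates was calculated from CLSI breakpoints.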

Staphylococcus [7] = assay: Antimicrobial activity against Coagulase-negative Staphylococcus assessed as susceptible isolates by agar dilution method; assay type: functional; in short: as §3
[8] = tested on: Streptococcus sp. 'group A'; assay: Antimicrobial activity against Group A Streptococcus by agar dilution method; assay type: functional
In short: (§4)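 Clinical isolates of beta-hemolytic streptococci, S. mitis and S. pneumoniae were tested by CLSI methodology, with Mueller-Hinton medium supplemented with 5% lysed horse blood. S. aureus ATCC 29213 and S. pneumoniae ATCC 49619 served as control strains. The percentage of susceptible isolates was derived from CLSI breakpoints.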

[9] = tested on: Streptococcus sp. 'group A'; assay: Antimicrobial activity against Group A Streptococcus assessed as susceptible isolates by agar dilution method; assay type: functional; in short: as §4
[10] = tested on: Streptococcus sp. 'group B'; assay: Antimicrobial activity against Group B Streptococcus by agar dilution method; assay type: functional; in short: as §4
[11] = tested on: Streptococcus sp. 'group B'; assay: Antimicrobial activity against Group B Streptococcus assessed as susceptible isolates by agar dilution method; assay type: functional; in short: as §4
[12] = Antimicrobial activity against Group C Streptococcus by agar dilution method; assay type: functional; details: Streptococcus sp. 'group C'; in short: as §4
[13] = Antimicrobial activity against Group C Streptococcus assessed as susceptible isolates by agar dilution method; assay type: functional, Streptococcus sp. 'group C'; in short: as §4
[14] = Antimicrobial activity against Group G Streptococcus by agar dilution method; assay type: functional; details: Streptococcus sp. 'group G'; in short: as §4
[15] = Antimicrobial activity against Group G Streptococcus assessed as susceptible isolates by agar dilution method; assay type: functional, Streptococcus sp. 'group G'; in short: as §4
Streptococcus pneumoniae [16] = assay: Antimicrobial activity against Streptococcus pneumoniae by agar dilution method; assay type: functional; in short: as §4
Streptococcus pneumoniae [17] = assay: Antimicrobial activity against Streptococcus pneumoniae assessed as susceptible isolates by agar dilution method; assay type: functional; in short: as §4
Corynebacterium sp. [18] = assay: Antimicrobial activity against Corynebacterium spp. by agar dilution method; assay type: functional
Corynebacterium sp. [19] = assay: Antimicrobial activity against Corynebacterium spp. assessed as susceptible isolates by agar dilution method; assay type: functional
Listeria monocytogenes [20] = assay: Antimicrobial activity against Listeria monocytogenes by agar dilution method; assay type: functional; in short: as §3
Listeria monocytogenes [21] = assay: Antimicrobial activity against Listeria monocytogenes assessed as susceptible isolates by agar dilution method; assay type: functional; in short: as §3
Streptococcus mitis [22] = assay: Antimicrobial activity against Streptococcus mitis assessed as susceptible isolates by agar dilution method; assay type: functional; details: in the assay text read “broth dilution method” for “agar dilution method”; in short: as §4
Streptococcus mitis [23] = assay: Antimicrobial activity against Streptococcus mitis by broth dilution method

Compound | MIC50 (Staphylococcus aureus [1]) [µg/mL] | MIC90 (Staphylococcus aureus [1]) [µg/mL] | Activity (Staphylococcus aureus [2]) [%] | MIC50 (Staphylococcus aureus [3]) [µg/mL] | MIC90 (Staphylococcus aureus [3]) [µg/mL] | MIC50 (Staphylococcus aureus [4]) [µg/mL] | MIC90 (Staphylococcus aureus [4]) [µg/mL] | MIC50 (Staphylococcus aureus [5]) [µg/mL] | MIC90 (Staphylococcus aureus [5]) [µg/mL] | MIC50 (Staphylococcus [6]) [µg/mL] | MIC90 (Staphylococcus [6]) [µg/mL] | Activity (Staphylococcus [7]) [%] | MIC50 [8] [µg/mL] | MIC90 [8] [µg/mL] | Activity [9] [%] | MIC [10] [µg/mL] | MIC50 [10] [µg/mL] | MIC90 [10] [µg/mL] | Activity [11] [%] | MIC50 [12] [µg/mL] | other results
COc1cc(Cc2cnc(N)nc2N)cc(/C=C/C(=O)N2N=Cc3ccccc3C2c2cnc(N(C)C)nc2)c1OC (centres undefined) | 0.03 (≈ 0.053 µM) | 0.03 (≈ 0.053 µM) | 100 | 0.06 (≈ 0.106 µM) | 0.25 (≈ 0.442 µM) | 0.25 (≈ 0.442 µM) | 0.25 (≈ 0.442 µM) | 0.25 (≈ 0.442 µM) | 0.5 (≈ 0.884 µM) | 0.06 (≈ 0.106 µM) | 8 (≈ 14.1 µM) | 86 | 0.06 (≈ 0.106 µM) | 0.06 (≈ 0.106 µM) | 100 | 0.06 (≈ 0.106 µM) | 0.06 (≈ 0.106 µM) | 0.12 (≈ 0.212 µM) | 100 | 0.06 (≈ 0.106 µM) | MIC [8]: 0.06 µg/mL (≈ 0.106 µM); MIC90 [12]: 0.06 µg/mL (≈ 0.106 µM); Activity [13]: 100%; MIC [14]: 0.06 µg/mL (≈ 0.106 µM); MIC50 [14]: 0.06 µg/mL (≈ 0.106 µM); MIC90 [14]: 0.06 µg/mL (≈ 0.106 µM); Activity [15]: 100%; MIC50 (Streptococcus pneumoniae [16]): 0.12 µg/mL (≈ 0.212 µM); MIC90 (Streptococcus pneumoniae [16]): 0.25 µg/mL (≈ 0.442 µM); Activity (Streptococcus pneumoniae [17]): 100%; MIC50 (Corynebacterium sp. [18]): 0.12 µg/mL (≈ 0.212 µM); MIC90 (Corynebacterium sp. [18]): 4 µg/mL (≈ 7.07 µM); Activity (Corynebacterium sp. [19]): 83%; MIC (Listeria monocytogenes [20]): 0.03 µg/mL (≈ 0.053 µM); MIC50 (Listeria monocytogenes [20]): 0.03 µg/mL (≈ 0.053 µM); MIC90 (Listeria monocytogenes [20]): 0.03 µg/mL (≈ 0.053 µM); Activity (Listeria monocytogenes [21]): 100%; Activity (Streptococcus mitis [22]): 100%; MIC50 (Streptococcus mitis [23]): 0.03 µg/mL (≈ 0.053 µM)
COc1cc(Cc2cnc(N)nc2N)cc(/C=C/C(=O)N2N=Cc3ccccc3C2c2cnc(N3CCOCC3)nc2)c1OC (centres undefined) | 0.12 (≈ 0.197 µM) | 0.25 (≈ 0.411 µM) | 100 | 0.06 (≈ 0.0987 µM) | 0.06 (≈ 0.0987 µM) | 0.06 (≈ 0.0987 µM) | 0.06 (≈ 0.0987 µM) | 0.06 (≈ 0.0987 µM) | 0.5 (≈ 0.823 µM) | 0.06 (≈ 0.0987 µM) | 4 (≈ 6.58 µM) | 86 | 0.06 (≈ 0.0987 µM) | 0.12 (≈ 0.197 µM) | 100 | 0.06 (≈ 0.0987 µM) | 0.06 (≈ 0.0987 µM) | 0.12 (≈ 0.197 µM) | 100 | 0.06 (≈ 0.0987 µM) | MIC (Staphylococcus aureus [3]): 0.06 µg/mL (≈ 0.0987 µM); MIC (Staphylococcus aureus [5]): 0.06 µg/mL (≈ 0.0987 µM); MIC90 [12]: 0.12 µg/mL (≈ 0.197 µM); Activity [13]: 100%; MIC [14]: 0.03 µg/mL (≈ 0.0494 µM); MIC50 [14]: 0.03 µg/mL (≈ 0.0494 µM); MIC90 [14]: 0.06 µg/mL (≈ 0.0987 µM); Activity [15]: 100%; MIC50 (Streptococcus pneumoniae [16]): 0.12 µg/mL (≈ 0.197 µM); MIC90 (Streptococcus pneumoniae [16]): 0.12 µg/mL (≈ 0.197 µM); Activity (Streptococcus pneumoniae [17]): 100%; MIC50 (Corynebacterium sp. [18]): 0.12 µg/mL (≈ 0.197 µM); MIC90 (Corynebacterium sp. [18]): 4 µg/mL (≈ 6.58 µM); Activity (Corynebacterium sp. [19]): 83%; MIC (Listeria monocytogenes [20]): 0.06 µg/mL (≈ 0.0987 µM); MIC50 (Listeria monocytogenes [20]): 0.06 µg/mL (≈ 0.0987 µM); MIC90 (Listeria monocytogenes [20]): 0.06 µg/mL (≈ 0.0987 µM); Activity (Listeria monocytogenes [21]): 100%; Activity (Streptococcus mitis [22]): 100%; MIC50 (Streptococcus mitis [23]): 0.015 µg/mL (≈ 0.0247 µM)
